What was measured:
[1] = Inhibition of Plasmodium falciparum falcipain-2 expressed in Escherichia coli
Outline: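 Recombinant E. coli-expressed, refolded enzyme at 0.25 nM in 100 mM sodium acetate pH 5.5, 500 μM CHAPS, 10 mM DTT, DMSO ≤1%. Substrate H-D-Val-Leu-Arg-AFC at 30 μM final. Inhibitor dilutions mixed with substrate, enzyme added last; fluorescence followed 1 h at room temperature. IC50 from percent activity versus concentration.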

[2] = Inhibition of Plasmodium falciparum falcipain-3 expressed in Escherichia coli
Outline: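 Refolded recombinant enzyme from E. coli, 2 nM, in 100 mM sodium acetate pH 5.5 with 500 μM CHAPS and 10 mM DTT, DMSO up to 1%. H-D-Val-Leu-Arg-AFC at 150 μM final. Reaction started by enzyme addition; fluorescence monitored 1 h at room temperature. IC50 derived from percent activity plotted against inhibitor concentration.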

Row | SMILES | IC50 [1] [nM] | IC50 [2] [nM]
1 | CC(C)CN(NC(=O)c1cc2ccccc2o1)c1nc(C#N)ncc1Br | 65 | 563
2 | CC(C)CN(NC(=O)c1ccc(Cc2ccccc2)cc1)c1nc(C#N)ncc1Cl | 18 | 962
3 | Cc1ccc2sc(C(=O)NN(CC(C)C)c3nc(C#N)ncc3Br)cc2c1 | 6 | 748
4 | CC(C)CN(NC(=O)OC(C)(C)C)c1nc(C#N)ncc1C#Cc1ccc(C(F)(F)F)cc1 | 102 | 5330
5 | CC(C)CN(NC(=O)OC(C)(C)C)c1nc(C#N)ncc1Cl | 9 | 144
6 | CC(C)CN(NC(=O)c1cccc2c1C(=O)c1ccccc1-2)c1nc(C#N)ncc1Br | 25 | 831
7 | CC(C)(C)OC(=O)NN(c1nc(C#N)ncc1Br)C1CCN(C(=O)OC(C)(C)C)CC1 | 26 | 135
8 | CC(C)CN(NC(=O)c1cccc2cc[nH]c12)c1nc(C#N)ncc1Br | 3 | 342
9 | CC(C)(C)OC(=O)NN(c1nc(C#N)ncc1Br)C1CCCC1(C)C (configuration not stated) | 34 | 447
10 | Cc1nc(-c2ccc3c(c2)CCO3)sc1C(=O)NN(CC(C)C)c1nc(C#N)ncc1Cl | 3 | 950
11 | CC(C)CN(NC(=O)c1ccc2nccnc2c1)c1nc(C#N)ncc1Br | 66 | 1440
12 | CC(C)CN(NC(=O)OC(C)(C)C)c1nccc(C#N)n1 | 196 | 3570
13 | Cc1ccc2[nH]c(C(=O)NN(CC(C)C)c3nc(C#N)ncc3Br)cc2c1 | 33 | 1530
14 | CC(=O)N[C@H]1CC[C@H](N(NC(=O)OC(C)(C)C)c2nc(C#N)ncc2Br)CC1 | 7 | 67
15 | COc1ccc(C(C)(C)C(=O)NN(CC(C)C)c2nc(C#N)ncc2Br)cc1 | 6 | 34
16 | CC(C)CN(NC(=O)OC(C)(C)C)c1nc(C#N)ncc1NCc1ccccc1 | 616 | 2070
17 | CC(C)CN(NC(=O)C(C)(C)c1ccc(Cl)cc1)c1nc(C#N)ncc1Br | 4 | 18
18 | CC(C)CN(NC(=O)C1(c2ccc(Cl)cc2)CCC1)c1nc(C#N)ncc1Br | 12 | 216
19 | CC(C)CN(NC(=O)OC(C)(C)C)c1ccnc(C#N)n1 | 60 | 870

Row | SMILES | IC50 [1] [nM] | IC50 [2] [nM]
20 | CC(C)CN(NC(=O)c1c[nH]c(-c2ccccc2)n1)c1nc(C#N)ncc1Br | 4 | 146
21 | CC(C)CN(NC(=O)c1ccc(-n2cccn2)cc1)c1nc(C#N)ncc1Cl | 8 | 148
22 | CC(C)CN(NC(=O)c1cc2ccccc2s1)c1nc(C#N)ncc1Br | 241 | 365
23 | CC(C)CN(NC(=O)c1cc(-c2cccs2)on1)c1nc(C#N)ncc1Br | 4 | 218
24 | CC(C)CN(NC(=O)c1ccccc1Oc1ccccc1)c1nc(C#N)ncc1Br | 5 | 66
25 | CC(C)CN(NC(=O)C1(c2ccccc2)CC1)c1nc(C#N)ncc1Br | 6 | 102
26 | CC(C)(C)OC(=O)NN(CC1CCCO1)c1nc(C#N)ncc1Br (configuration not stated) | 14 | 112
27 | CC(C)(C)OC(=O)NN(Cc1ccccc1)c1nc(C#N)ncc1Br | 17 | 347
28 | CC(C)CN(NC(=O)OC(C)(C)C)c1cncc(C#N)n1 | 59 | 1670
29 | CC(C)CN(NC(=O)OC(C)(C)C)c1cccc(C#N)n1 | 609 | > 10000
30 | CC(C)CN(NC(=O)OC(C)(C)C)c1cc(C#N)ncn1 | > 10000 | > 10000
31 | CC(C)(C)OC(=O)NN(CCC1CCCC1)c1nc(C#N)ncc1Br | 64 | 504
32 | CC(C)CN(NC(=O)c1ccc(-c2ccc(Cl)cc2)o1)c1nc(C#N)ncc1Br | 20 | 351
33 | CC(C)(C)OC(=O)NN(CC1CC1)c1nc(C#N)ncc1Br | 7 | 413
34 | CC(C)CN(NC(=O)OC(C)(C)C)c1nc(Cl)ncc1[N+](=O)[O-] | > 25000 | > 25000
35 | CC(C)CN(NC(=O)OC(C)(C)C)c1ncc(C#N)c(Cl)n1 | 64 | 990
36 | CC1OCCC1N(NC(=O)OC(C)(C)C)c1nc(C#N)ncc1Br (configuration not stated) | 7 | 98
37 | CC(C)CN(NC(=O)c1cc2ccccc2cn1)c1nc(C#N)ncc1Cl | 7 | 333
38 | CC(C)CN(NC(=O)c1cccc2c1Cc1ccccc1-2)c1nc(C#N)ncc1Br | 4 | 329

Row | SMILES | IC50 [1] [nM] | IC50 [2] [nM]
39 | CC(C)CN(NC(=O)OC(C)(C)C)c1nc(C#N)ncc1Br | 3 | 92
40 | C[C@H]1CCC[C@H]1N(NC(=O)OC(C)(C)C)c1nc(C#N)ncc1Br (relative stereo) | 58 | 407
41 | CC(C)CN(NC(=O)c1onc2ccccc12)c1nc(C#N)ncc1Br | 604 | > 10000
42 | CC(C)CN(NC(=O)c1ccc(-n2ccnc2)cc1)c1nc(C#N)ncc1Br | 9 | 239
43 | CC(C)CN(NC(=O)c1cc(-c2ccccc2)cs1)c1nc(C#N)ncc1Br | 3 | 374
44 | CC(C)CN(NC(=O)c1csc(-c2ccccc2)n1)c1nc(C#N)ncc1Br | 3 | 130
45 | CC(C)(C)OC(=O)NN(CC1CCCCC1)c1nc(C#N)ncc1Br | 24 | 146
46 | CC(C)(C)OC(=O)NN(CCC1CCCCC1)c1nc(C#N)ncc1Br | 257 | 860
47 | COc1ccc(-c2cc(C(=O)NN(CC(C)C)c3nc(C#N)ncc3Br)no2)cc1 | 4 | 692
48 | Cc1c(C(=O)NN(CC(C)C)c2nc(C#N)ncc2Br)noc1-c1ccccc1 | 20 | 71
49 | CC(C)CN(NC(=O)C1(c2ccccc2)CCCC1)c1nc(C#N)ncc1Br | 11 | 137
50 | CC(C)CN(NC(=O)C1(c2ccc(Cl)cc2)CCCC1)c1nc(C#N)ncc1Br | 12 | 184
51 | Cc1c(-c2ccccc2Cl)noc1C(=O)NN(CC(C)C)c1nc(C#N)ncc1Cl | 100 | 571
52 | CC1CCC(N(NC(=O)OC(C)(C)C)c2nc(C#N)ncc2Br)C1 (configuration not stated) | 3 | 53
53 | CC(C)CN(NC(=O)c1ccc(-c2cccc(C(F)(F)F)c2)o1)c1nc(C#N)ncc1Br | 5 | 97
54 | CC(C)CN(NC(=O)c1ccc(Oc2ccccc2)cc1)c1nc(C#N)ncc1Br | 8 | 896
55 | CC(C)CN(NC(=O)c1cc(-c2ccccc2)[nH]n1)c1nc(C#N)ncc1Br | 3 | 352
56 | CC(C)CN(NC(=O)c1ncoc1-c1ccccc1)c1nc(C#N)ncc1Br | 14 | 94

These reach a lower IC50 [1]. Values come first.

Row | IC50 [1] [nM] | IC50 [2] [nM] | SMILES
57 | 2 | 67 | CC(C)CN(NC(=O)c1cccc2c1-c1ccccc1C2=O)c1nc(C#N)ncc1Br
58 | 1 | 5 | COc1ccc(CC(=O)NN(CC(C)C)c2nc(C#N)ncc2Cl)cc1
59 | 2 | 120 | CC(C)CN(NC(=O)c1cc(-c2ccccc2)no1)c1nc(C#N)ncc1Cl
60 | 0.5 | 93 | CC(C)CN(NC(=O)c1ccc2[nH]cnc2c1)c1nc(C#N)ncc1Cl
61 | 0.2 | 40 | CC(C)CN(NC(=O)c1ccc2[nH]nnc2c1)c1nc(C#N)ncc1Br
62 | 2 | 35 | CC(C)(C)OC(=O)NN(CC1CC=CC1)c1nc(C#N)ncc1Br
63 | 1 | 39 | CC(C)CN(NC(=O)c1ccc(-c2ccccc2)o1)c1nc(C#N)ncc1Br
64 | 1 | 37 | CC(C)CN(NC(=O)c1cccc(-c2ccccc2)c1)c1nc(C#N)ncc1Br
65 | 0.7 | 69 | CC(C)CN(NC(=O)c1ccc2occc2c1)c1nc(C#N)ncc1Br
66 | 0.2 | 27 | Cc1nc2cc(C(=O)NN(CC(C)C)c3nc(C#N)ncc3Br)ccc2[nH]1
67 | 1 | 66 | CC(C)CN(NC(=O)Cc1c(Cl)cccc1Cl)c1nc(C#N)ncc1Br
68 | 2 | 112 | CC(C)CN(NC(=O)c1nc2ccccc2s1)c1nc(C#N)ncc1Cl
69 | 2 | 198 | CC(C)CN(NC(=O)c1cnc(-c2ccc3c(c2)CCO3)s1)c1nc(C#N)ncc1Cl
70 | 1 | 10 | CC(C)(C)OC(=O)NN(CC1CCCC1)c1nc(C#N)ncc1Br
71 | < 0.5 | 33 | CC(=O)N1CCC(N(NC(=O)OC(C)(C)C)c2nc(C#N)ncc2Br)CC1
72 | 2 | 144 | CC(C)CN(NC(=O)c1ccc(-n2ccc(C(F)(F)F)n2)cc1)c1nc(C#N)ncc1Cl
73 | 1 | 44 | CC(C)CN(NC(=O)c1ccnc2ccccc12)c1nc(C#N)ncc1Cl
74 | 2 | 21 | CC(C)(C)OC(=O)NN(c1nc(C#N)ncc1Br)C1CC=CC1
75 | 2 | 28 | CC(C)(C)OC(=O)NN(c1nc(C#N)ncc1Br)C1CCOCC1
76 | 2 | 41 | CC(C)(C)OC(=O)NN(CC1CC=CCC1)c1nc(C#N)ncc1Br (configuration not stated)
77 | 2 | 38 | CC(C)(C)OC(=O)NN(c1nc(C#N)ncc1Br)C1CCN(C(=O)OCc2ccccc2)CC1
78 | 0.5 | 8 | CC(C)CN(NC(=O)Cc1c(F)cccc1F)c1nc(C#N)ncc1Br
79 | 0.8 | 26 | CC(C)CN(NC(=O)c1cncc(-c2ccccc2)c1)c1nc(C#N)ncc1Cl
80 | 1.5 | 6 | COc1ccc(CC(=O)NN(CC(C)C)c2nc(C#N)ncc2Br)cc1
81 | 1 | 30 | CC(C)CN(NC(=O)c1cc(-c2ccccc2)ncn1)c1nc(C#N)ncc1Cl

Reference: ChEMBL document CHEMBL1212900, “Falcipain inhibitors: optimization studies of the 2-pyrimidinecarbonitrile lead series” (J Med Chem, 2010)
